# Calls of active or inactive are those of the source. The calls are words filed in the database; no cut-off is given here.
# Legend:
# Rattus norvegicus [1] = assay: Antiallergic activity against egg albumin-induced anaphylaxis in sensitized rat at 5 mg/kg, po administered 15 mins prior to antigen challenge as single dose measured up to 4 hrs by passive cutaneous anaphylaxis test; assay type: functional, organism-based; set-up: dose 5 mg/kg
# Procedure, shortened: (§1)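 Male Sprague–Dawley or Wistar rats (100–150 g) were passively sensitized by two intradermal dilutions of rat anti-egg-albumin serum, which was mainly IgE and raised with EA im (10 mg/kg) plus killed pertussis vaccine iv. After 48 h, drug or vehicle was given. Rats were then challenged iv with EA plus Evans Blue (25 mg/kg each). Spot diameter was read 20–30 min later; ≥5 rats/compound. % inhibition was calculated versus control mean diameter.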
# Rattus norvegicus [2] = assay: Antiallergic activity against egg albumin-induced anaphylaxis in po dosed sensitized rat compound administered 15 mins prior to antigen challenge as single dose by passive cutaneous anaphylaxis test; assay type: functional; procedure, shortened: as §1
# Rattus norvegicus [3] = assay: Antiallergic activity against egg albumin-induced anaphylaxis in sensitized rat at 25 mg/kg, po administered 15 mins prior to antigen challenge as single dose measured up to 4 hrs by passive cutaneous anaphylaxis test; assay type: functional, organism-based; set-up: dose 25 mg/kg; procedure, shortened: as §1
# Mast cell [4] = assay: Inhibition of histamine release in Sprague-Dawley rat peritoneal mast cells at 5 uM after 10 mins by fluorimetry relative to control; assay type: functional
# Procedure, shortened: (§2)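 Peritoneal lavage cells from male Sprague–Dawley rats (200–300 g) were sensitized for 2 h at 37 °C in rat anti-EA serum with heparin. Cells were resuspended in buffered HBSS and challenged with EA. Drug was added together with antigen. After 10 min incubation, histamine was measured fluorimetrically. % inhibition was calculated versus release without drug.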
# Mast cell [5] = assay: Inhibition of histamine release in Sprague-Dawley rat peritoneal mast cells at 20 uM after 10 mins by fluorimetry relative to control; assay type: functional; procedure, shortened: as §2
# Mast cell [6] = assay: Inhibition of histamine release in Sprague-Dawley rat peritoneal mast cells at 1.25 uM after 10 mins by fluorimetry relative to control; assay type: functional; procedure, shortened: as §2
# Rattus norvegicus [7] = assay: Antiallergic activity against egg albumin-induced anaphylaxis in iv dosed sensitized rat compound administered 15 mins prior to antigen challenge as single dose by passive cutaneous anaphylaxis test; assay type: functional; procedure, shortened: as §1
# Rattus norvegicus [8] = assay: Inhibition of egg albumin-induced allergic bronchospasm in sensitized, spontaneously breathing and anesthesized Harlan-Wistar rat assessed as inhibition of control allergic bronchospasm response at 0.39 mg/kg administered intraduodenally 15 min prior to antigen challenge; assay type: functional; conditions: route intraduodenal
# Procedure, shortened: (§3)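 Male Harlan-Wistar rats (225–275 g) were sensitized with EA im (1 mg/rat) plus pertussis vaccine ip. After 13–15 days they were urethane-anesthetized (1.5 g/kg ip). Drug was given intraduodenally in methocel or iv in saline, then EA 2 mg/rat iv. Pulmonary ventilation pressure and mean arterial pressure were recorded. Individual responses were compared with a separate vehicle-control group mean; 4–15 rats/group.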
# Rattus norvegicus [9] = assay: Inhibition of egg albumin-induced allergic bronchospasm in sensitized, spontaneously breathing and anesthesized Harlan-Wistar rat assessed as drop in pulmonary arterial blood pressure at 3.125 mg/kg administered intraduodenally 15 min prior to antigen challenge (reference value: 32.2 +/- 4.7 %); assay type: functional; conditions: route intraduodenal; procedure, shortened: as §3
# Rattus norvegicus [10] = assay: Inhibition of egg albumin-induced allergic bronchospasm in sensitized, spontaneously breathing and anesthesized Harlan-Wistar rat assessed as inhibition of control allergic hypotension response at 3.125 mg/kg administered intraduodenally 15 min prior to antigen challenge; assay type: functional; conditions: route intraduodenal; procedure, shortened: as §3
# Rattus norvegicus [11] = assay: Inhibition of egg albumin-induced allergic bronchospasm in sensitized, spontaneously breathing and anesthesized Harlan-Wistar rat assessed as inhibition of control allergic bronchospasm response compound administered intraduodenally 15 min prior to antigen challenge; assay type: functional; procedure, shortened: as §3
# Rattus norvegicus [12] = assay: Inhibition of egg albumin-induced allergic bronchospasm in sensitized, spontaneously breathing and anesthesized Harlan-Wistar rat assessed as inhibition of control allergic hypotension response at 0.78 mg/kg administered intraduodenally 15 min prior to antigen challenge; assay type: functional; conditions: route intraduodenal; procedure, shortened: as §3
# Rattus norvegicus [13] = assay: Inhibition of egg albumin-induced allergic bronchospasm in sensitized, spontaneously breathing and anesthesized Harlan-Wistar rat assessed as drop in mean arterial blood pressure at 3.125 mg/kg administered intraduodenally 15 min prior to antigen challenge (reference value: 46.3 +/- 3.5 %); assay type: functional; conditions: route intraduodenal; procedure, shortened: as §3
# Rattus norvegicus [14] = assay: Inhibition of egg albumin-induced allergic bronchospasm in sensitized, spontaneously breathing and anesthesized Harlan-Wistar rat assessed as inhibition of control allergic hypotension response compound administered intraduodenally 15 min prior to antigen challenge; assay type: functional; conditions: in the assay text read “bronchospasm response” for “hypotension response”; procedure, shortened: as §3
# Rattus norvegicus [15] = assay: Inhibition of egg albumin-induced allergic bronchospasm in sensitized, spontaneously breathing and anesthesized Harlan-Wistar rat assessed as drop in pulmonary arterial blood pressure at 0.78 mg/kg administered intraduodenally 15 min prior to antigen challenge (reference value: 32.2 +/- 4.7 %); assay type: functional; conditions: route intraduodenal; procedure, shortened: as §3
# Rattus norvegicus [16] = assay: Inhibition of egg albumin-induced allergic bronchospasm in sensitized, spontaneously breathing and anesthesized Harlan-Wistar rat assessed as drop in mean arterial blood pressure at 0.78 mg/kg administered intraduodenally 15 min prior to antigen challenge (reference value: 46.3 +/- 3.5 %); assay type: functional; conditions: route intraduodenal; procedure, shortened: as §3
# Rattus norvegicus [17] = assay: Inhibition of egg albumin-induced allergic bronchospasm in sensitized, spontaneously breathing and anesthesized Harlan-Wistar rat assessed as inhibition of control allergic bronchospasm response at 0.78 mg/kg administered intraduodenally 15 min prior to antigen challenge; assay type: functional; conditions: route intraduodenal; procedure, shortened: as §3
# Rattus norvegicus [18] = assay: Inhibition of egg albumin-induced allergic bronchospasm in sensitized, spontaneously breathing and anesthesized Harlan-Wistar rat assessed as inhibition of control allergic bronchospasm response at 3.125 mg/kg administered intraduodenally 15 min prior to antigen challenge; assay type: functional; conditions: route intraduodenal; procedure, shortened: as §3
# Rattus norvegicus [19] = assay: Inhibition of egg albumin-induced allergic bronchospasm in sensitized, spontaneously breathing and anesthesized Harlan-Wistar rat assessed as inhibition of control allergic hypotension response at 0.39 mg/kg administered intraduodenally 15 min prior to antigen challenge; assay type: functional; conditions: route intraduodenal; procedure, shortened: as §3
# Plasma = assay: Drug metabolism in Sprague-Dawley rat plasma assessed as sodium 2-carboxy-6-ethyl-4a,7a-dihydrothieno[2,3-d]pyrimidin-4-olate formation at 50 mg/kg, po; assay type: ADME, organism-based; set-up: dose 50 mg/kg, route oral; conditions: in vivo
# Procedure, shortened: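 Mature Sprague–Dawley rats (150–200 g) were fasted overnight and given a single 50 mg/kg oral dose. Blood was taken at 0.5–6 h, two rats per time point. Plasma (1 mL) was acidified to pH 1–2 and extracted twice with CHCl₃. The dried residue was taken up in methanol and quantified by reverse-phase C-18 HPLC.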
# Rattus norvegicus [20] = assay: Inhibition of egg albumin-induced allergic bronchospasm in sensitized, spontaneously breathing and anesthesized Harlan-Wistar rat assessed as drop in mean arterial blood pressure at 0.39 mg/kg administered intraduodenally 15 min prior to antigen challenge (reference value: 46.3 +/- 3.5 %); assay type: functional; conditions: route intraduodenal; procedure, shortened: as §3
# Rattus norvegicus [21] = assay: Antiallergic activity against egg albumin-induced anaphylaxis in sensitized rat at 30 mg/kg, po administered 15 mins prior to antigen challenge as single dose measured up to 4 hrs by passive cutaneous anaphylaxis test; assay type: functional, organism-based; set-up: dose 30 mg/kg; procedure, shortened: as §1
# Rattus norvegicus [22] = assay: Inhibition of egg albumin-induced allergic bronchospasm in sensitized, spontaneously breathing and anesthesized Harlan-Wistar rat assessed as drop in pulmonary arterial blood pressure at 0.39 mg/kg administered intraduodenally 15 min prior to antigen challenge (reference value: 32.2 +/- 4.7 %); assay type: functional; conditions: route intraduodenal; procedure, shortened: as §3
# Rattus norvegicus [23] = assay: Antiallergic activity against egg albumin-induced anaphylaxis in sensitized rat at 10 mg/kg, po administered 15 mins prior to antigen challenge as single dose measured up to 4 hrs by passive cutaneous anaphylaxis test; assay type: functional, organism-based; set-up: dose 10 mg/kg; procedure, shortened: as §1
# Rattus norvegicus [24] = assay: Antiallergic activity against egg albumin-induced anaphylaxis in sensitized rat at 50 mg/kg, po administered 15 mins prior to antigen challenge as single dose measured up to 4 hrs by passive cutaneous anaphylaxis test; assay type: functional, organism-based; set-up: dose 50 mg/kg; procedure, shortened: as §1
structure (smiles),measurement,setting,value
CCOC(=O)c1nc2sc(CC)c(C)c2c(=O)o1,Activity,Rattus norvegicus [1],inactive
CCOC(=O)c1nc2scc(C)c2c(=O)[nH]1,ED50,Rattus norvegicus [2],50 mg/kg
CCCCCCc1cc2c(=O)[nH]c(C(=O)OCC)nc2s1,ED50,Rattus norvegicus [2],> 5 mg/kg
CCc1sc2nc(C(=O)O)nc(O)c2c1N,Activity,Rattus norvegicus [3],inactive
CCOC(=O)c1nc2sc(C(C)=O)c(C)c2c(=O)[nH]1,ED50,Rattus norvegicus [2],25 mg/kg
CCCCCCc1cc2c([O-])nc(C(=O)[O-])nc2s1.O.[Na+].[Na+],ED50,Rattus norvegicus [2],17.7 mg/kg
CCc1cc2c([O-])nc(C(=O)[O-])nc2s1.O.[Na+].[Na+],inhibition at 5 µM,Mast cell [4],51%
same,ED50,Rattus norvegicus [2],13 mg/kg
same,inhibition at 20 µM,Mast cell [5],73%
same,inhibition at 1.25 µM,Mast cell [6],22%
same,ED50,Rattus norvegicus [7],1.2 mg/kg
CCOC(=O)c1nc2sc(C(C)C)cc2c(=O)o1,ED50,Rattus norvegicus [2],> 10 mg/kg
CCOC(=O)c1nc2sc(CC)cc2c(=O)[nH]1,inhibition in vivo at 0.39 mg/kg,Rattus norvegicus [8],4.3%
same,inhibition at 5 µM,Mast cell [4],55%
same,inhibition in vivo at 3.125 mg/kg,Rattus norvegicus [9],17.1%
same,inhibition in vivo at 3.125 mg/kg,Rattus norvegicus [10],18.9%
same,inhibition,Rattus norvegicus [11],Dose-dependent effect
same,ED50,Rattus norvegicus [11]; intraduodenal,1 mg/kg
same,inhibition in vivo at 0.78 mg/kg,Rattus norvegicus [12],5.2%
same,ED50,Rattus norvegicus [2],2.4 mg/kg
same,inhibition at 20 µM,Mast cell [5],82%
same,inhibition in vivo at 3.125 mg/kg,Rattus norvegicus [13],42.4%
same,inhibition,Rattus norvegicus [14],Dose-dependent effect
same,ED50,Rattus norvegicus [14]; intraduodenal,1 mg/kg
same,inhibition in vivo at 0.78 mg/kg,Rattus norvegicus [15],29.2%
same,inhibition at 1.25 µM,Mast cell [6],19%
same,inhibition in vivo at 0.78 mg/kg,Rattus norvegicus [16],51.8%
same,inhibition in vivo at 0.78 mg/kg,Rattus norvegicus [17],27.8%
same,inhibition in vivo at 3.125 mg/kg,Rattus norvegicus [18],53.6%
same,inhibition in vivo at 0.39 mg/kg,Rattus norvegicus [19],2.7%
same,Drug metabolism,Plasma,metabolite_detected
same,inhibition in vivo at 0.39 mg/kg,Rattus norvegicus [20],48.7%
same,Activity,Rattus norvegicus [21],Active
same,inhibition in vivo at 0.39 mg/kg,Rattus norvegicus [22],48.8%
CCOC(=O)c1nc2sc(C(C)=O)c(C)c2c(=O)o1,Activity,Rattus norvegicus [1],inactive
CCOC(=O)c1nc2sc(CC)cc2c(=O)o1,ED50,Rattus norvegicus [2],34.4 mg/kg
CCOC(=O)C(=O)Nc1sccc1C(N)=O,ED50,Rattus norvegicus [2],4.5 mg/kg
same,ED50,Rattus norvegicus [7],0.2 mg/kg
same,Activity,Rattus norvegicus [21],Active
CCOC(=O)c1nc2sc(CC(C)C)c(C)c2c(=O)o1,Activity,Rattus norvegicus [1],inactive
CCOC(=O)c1nc2sc(N)c(C)c2c(=O)[nH]1,ED50,Rattus norvegicus [2],< 50 mg/kg
CCOC(=O)c1nc2sc(CC(C)C)c(C)c2c(=O)[nH]1,ED50,Rattus norvegicus [2],8.1 mg/kg
CCCCCCc1sc2nc(C(=O)OCC)[nH]c(=O)c2c1C,ED50,Rattus norvegicus [2],50 mg/kg
CCCCCCc1cc2c(=O)oc(C(=O)OCC)nc2s1,Activity,Rattus norvegicus [23],inactive
Cc1c(CC(C)C)sc2nc(C(=O)[O-])nc([O-])c12.O.[K+].[K+],ED50,Rattus norvegicus [2],2.7 mg/kg
same,ED50,Rattus norvegicus [7],0.14 mg/kg
CC(=O)c1sc2nc(C(=O)O)nc(O)c2c1C,Activity,Rattus norvegicus [24],inactive
CCCCCCc1sc2nc(C(=O)OCC)oc(=O)c2c1C,ED50,Rattus norvegicus [2],8.2 mg/kg
Cc1csc2nc(C(=O)[O-])nc([O-])c12.O.[Na+].[Na+],ED50,Rattus norvegicus [2],50 mg/kg
CCOC(=O)c1nc2sc(CC)c(I)c2c(=O)[nH]1,ED50,Rattus norvegicus [2],8.1 mg/kg
CCOC(=O)c1nc2sc(CC)c(C)c2c(=O)[nH]1,ED50,Rattus norvegicus [2],11.3 mg/kg
Cc1c(CC(C)C)sc2nc(C(=O)O)[nH]c(=O)c12,Activity,Rattus norvegicus [21],Active
CCOC(=O)c1nc2sccc2c(=O)[nH]1,ED50,Rattus norvegicus [2],> 25 mg/kg
CCOC(=O)c1nc2sc(CC)c(N)c2c(=O)[nH]1,ED50,Rattus norvegicus [2],10 mg/kg
O.O=C([O-])c1nc([O-])c2c3c(sc2n1)CCCC3.[Na+].[Na+],ED50,Rattus norvegicus [2],50 mg/kg
CC(C)c1cc2c([O-])nc(C(=O)[O-])nc2s1.O.[Na+].[Na+],ED50,Rattus norvegicus [2],> 10 mg/kg
same,ED50,Rattus norvegicus [7],1 mg/kg
CCOC(=O)c1nc2sc(C(C)C)cc2c(=O)[nH]1,ED50,Rattus norvegicus [2],17.9 mg/kg
CCc1sc2nc(C(=O)[O-])nc([O-])c2c1C.O.[Na+].[Na+],ED50,Rattus norvegicus [2],10 mg/kg
